Only some compounds are listed: those with a hit (about 3% of all), similar ones and a draw of the others.
5HT1E ag – 5-HT1E receptor agonists, primary screen, cell-based, HTS. activation, % at 6 µM. AID 574, 2007. hit rate 0.69% among 65,000. CHO 5-HT1E Ga15 NFAT-bla reporter, FRET; 0% DMSO wells, 100% control agonist wells. 5-hydroxytryptamine receptor 1E (Homo sapiens), P28566;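 active means activation above a set limit, the screen-wide mean activation plus 3 SD, cut at about 8.5% in these data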;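 further: 100% = positive control agonist at 1 µM giving full maximal response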
5HT1a antag – human 5-HT1a receptor antagonists, primary screen, cell-based, CHO, Ga15 NFAT-bla reporter | 5-hydroxytryptamine receptor 1A (Homo sapiens), P08908 | AID 612, 2007 | hit rate 0.68% among 62,000 | CHO 5-HT1a Ga15 NFAT-bla reporter, antagonist mode | inhibition, % at 10 µM;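 active means inhibition above the mean of all tested compounds plus 3 SD, cut at about 43% in these data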;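 further: receptor stimulated by 5-CT agonist at 100 nM near EC80; beta-lactamase reporter measured by ratiometric fluorescence of a cleavable substrate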
5HT1a ag – human 5-HT1a receptor agonists, primary screen, cell-based, CHO, Ga15 NFAT-bla reporter. 5-hydroxytryptamine receptor 1A (Homo sapiens), P08908. CHO 5-HT1a Ga15 NFAT-bla reporter, FRET ratio; 0% basal, 100% maximal reference agonist. activation, % at 10 µM. hit rate 0.56% among 65,000;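 active means activation above the screen-wide mean activation plus 3 SD, cut at about 19% in these data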;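 further: 0% = DMSO wells and 100% = 5-CT at EC100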
5HT1E antag – 5-HT1E receptor antagonists, primary screen, cell-based, HTS. CHO 5-HT1E Ga15 NFAT-bla reporter, FRET, antagonist. hit rate 0.99% among 65,000. 5-hydroxytryptamine receptor 1E (Homo sapiens), P28566. inhibition, % at 6 µM;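 active means inhibition above a set limit, the mean inhibition across every tested compound plus 3 SD, cut at about 29% in these data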;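 further: signal is the 460 over 535 nm emission ratio of beta-lactamase substrate; 0% = agonist plus DMSO wells and 100% = wells without agonist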
S1P3 ag – human S1P3 receptor agonists, primary screen, cell-based, primary and confirmation, NFAT-BLA reporter; Sphingosine 1-phosphate receptor 3 (Homo sapiens), Q99500; S1P3 NFAT-BLA reporter cells, agonism, FRET ratio; relative to 1 µM S1P, basal subtracted; activation, % at 4.5 µM; hit rate 0.1% among 60,000;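 active means activation above the screen-wide mean plus 3 SD, cut at about 4.5% in these data, passing the limit was not always enough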
Target sequence (Q99500 whole entry, looked up): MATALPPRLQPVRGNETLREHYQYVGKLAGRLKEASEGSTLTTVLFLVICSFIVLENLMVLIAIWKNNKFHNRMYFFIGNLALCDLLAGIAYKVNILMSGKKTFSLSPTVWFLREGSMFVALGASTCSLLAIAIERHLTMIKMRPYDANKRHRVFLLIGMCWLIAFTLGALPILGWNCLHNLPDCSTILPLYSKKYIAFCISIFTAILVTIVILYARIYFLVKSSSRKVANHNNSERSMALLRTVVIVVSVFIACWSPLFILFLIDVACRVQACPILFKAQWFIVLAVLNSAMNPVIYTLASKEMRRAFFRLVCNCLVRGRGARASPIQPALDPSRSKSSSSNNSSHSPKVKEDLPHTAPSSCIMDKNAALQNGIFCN
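Measure – % activation relative to 1 µM S1P (100%), per plate · System – stable CHO line with human S1P3, Gα16, NFAT-BLA reporter · Timing – cells plated overnight, compound 4 h 37 °C, substrate 2 h RT · Technique – fluorescent BLA substrate, ex 405 nm, em 460/535 nm ratio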
S1P1 ag-PAM – S1P1 agonists and agonism potentiators, primary screen, cell-based, primary and confirmation screens, CRE-bla reporter. S1P1 CRE-bla cells, forskolin, beta-lactamase FRET, potentiator mode; S1P1 agonist co-added at EC20, 2 nM; 100% = saturating reference agonist, 0% = basal. activation, % at 9.5 µM. hit rate 0.57% among 56,000;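 active means activation above a cutoff set at the mean activation of all tested compounds plus 3 SD, cut at about 54% in these data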;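 further: forskolin at 4 µM as EC80 and the EC20 agonist is SEW2871; 100% = SEW2871 at its EC100 plus forskolin at EC80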
* marks the source's active call; other numbers are inactive results; . = not tested or not shown.

SMILES	5HT1E ag	5HT1a antag	5HT1a ag	5HT1E antag	S1P3 ag	S1P1 ag-PAM
Cn1cc(/C=N/n2cnc3scc(-c4ccccc4)c3c2=O)c2ccccc21	-1	10	3	30*	-1	29
N=c1c(C(=O)NCc2ccco2)cc2c(=O)n3ccccc3nc2n1Cc1ccc(Cl)cc1	5	13	27*	-16	4.8*	-142
Cc1ccc2[nH]c(-c3ccccc3)cc(=O)c2c1	0	35	-4	70*	-2	4
COCCn1c(=O)[nH]c2cc(C(=O)NCCCN3CCN(c4ccc(F)cc4)CC3)ccc2c1=O	0	32	7	5	.	.
N#Cc1nc(COc2ccc(F)cc2)oc1N1CCCC1	2	-4	3	1	.	.
COC(=O)C1=CN(C(C)C)C=C(C(=O)OC)C1c1cccc(OC)c1	5	-21	23*	-5	2	-25
S=C(Nc1ccccn1)c1ccccn1	-1	4	3	33*	-1	-22
Cc1ccc(N2C(=O)CC(N3CCN(C4CCc5ccccc5C4)CC3)C2=O)cc1 (configuration not stated)	0	14	20*	9	-2	8
CC(=O)c1ccc(NC(=O)N2CCN(c3cccc(Cl)c3)CC2)cc1	3	33	-1	24	-2	65*
CN(C)c1ccc(-c2nn3c(-c4ccccc4Cl)nnc3s2)cc1	2	45*	3	75*	-1	-53
O=C(Cn1nc(C(F)(F)F)c2c1CCCC2)Nc1ccc2c(c1)OCO2	0	14	-4	2	-1	34
COCC(C)NC(=O)CCS(=O)(=O)c1nc(-c2ccc(OC)cc2)cc(C(F)(F)F)n1 (configuration not stated)	0	39	4	8	-1	16
O=C(CSC1=NCCS1)N1CCCC1	-1	-16	-3	-7	0	-16
Nc1nc2c3ccccc3nc(Cc3ccccc3)n2n1	0	-11	-1	9	0	-35
COc1ccccc1-c1n[nH]c(=S)n1-c1ccccc1	-1	5	-1	-6	-1	-14
COc1cccc(OC)c1OCC(O)CN1CCN(c2ccccc2)CC1 (configuration not stated)	2	45*	-2	-1	0	-18
CCn1cc(C(=O)NCC(=O)OC)c2cc(OC)c(OC)cc2c1=O	0	2	1	4	.	.
COc1ccc(C2C(C(=O)Nc3ccccc3)=C(C)Nc3nc(CCCO)nn32)cc1 (configuration not stated)	-2	-6	-2	6	-1	2
COc1ccccc1N1CCN(CC(=O)Nc2cc(F)ccc2C)CC1	-1	43*	0	-10	.	.
O=C(NCc1ccco1)C1CCN(C(=O)c2cc3sccc3n2Cc2ccc(Cl)cc2)CC1	-1	45*	0	0	-1	58
CCOC(=O)C1CCN(CC(=O)Nc2c(C(=O)OC)[nH]c3ccc(Cl)cc23)CC1	0	11	1	29*	-1	16
Cc1cccc(-n2cnc3cc(C(=O)N4CCCCC4)ccc32)c1	0	-7	45*	-5	.	.
O=S1(=O)Nc2c(ccc3cccnc23)-c2ccccc21	7	74*	-4	61*	-1	118*
O=C(CCOc1ccccc1)NCC(c1ccco1)N1CCCCC1 (configuration not stated)	0	10	-3	9	-1	0
CCOc1ccc(-c2[nH]ncc2Oc2ccccc2OC)c(O)c1	1	-3	-4	-3	0	-4
SMILES	5HT1E ag	5HT1a antag	5HT1a ag	5HT1E antag	S1P3 ag	S1P1 ag-PAM
Cc1cc2c(cc(C(=O)OCC(=O)NCc3cccs3)n2C(C)C)o1	0	36	-3	38*	-1	21
COc1ccccc1-c1nnc2sc(-c3ccc(N(C)C)cc3)nn12	1	68*	-4	86*	-2	-67
N#CC(C#N)=c1ccc2c(c1)NC1(CCCCC1)N=2	1	31	-1	2	-2	12
CCCCOC(=O)C1C2C=C[C@]3(CN(CCCOC)C(=O)[C@H]13)O2 (some centres not stated)	1	-6	-6	-10	1	-8
O=C(NC1CCCCC1)C(c1ccco1)N(Cc1ccco1)C(=O)c1ccco1 (configuration not stated)	-1	49*	1	-5	-1	9
CC1CCCCN1C(=O)CN1C(=O)CN(C)C(=O)c2ccccc21 (configuration not stated)	0	6	-1	1	0	10
COc1ccc(OC)c(NC(=O)CN(c2ccc(C)cc2)S(=O)(=O)c2c(C)noc2C)c1	2	22	3	2	0	2
N#Cc1c(-c2ccccc2)cc(C2CC2)nc1N	0	25	5	33*	0	-31
COc1ccc(C2C=C(c3ccc(Cl)cc3)Nc3nc(NC(C)=O)nn32)cc1 (configuration not stated)	0	.	-2	14	-1	25
Cc1ccc2[nH]c(=O)c(C(c3nnnn3C3CCCC3)N(Cc3cccnc3)Cc3ccco3)cc2c1 (configuration not stated)	3	3	98*	-2	0	-24
COc1cccc(CN(Cc2ccco2)C(c2ccc(F)cc2)c2nnnn2C(C)(C)C)c1 (configuration not stated)	-1	46*	-3	1	-2	-10
C=C(C)COc1ccc(-c2[nH]ncc2-c2ccc(OC)c(OC)c2)c(O)c1	1	40	0	37*	-1	-14
c1cncc(-c2nc(N3CCCCCC3)c3ccccc3n2)c1	0	6	3	11	-1	-7
c1ccc2[nH]c(CSc3nnc(-c4ccncc4)o3)nc2c1	-1	4	-1	9	0	-4
Cc1cc(C)n(-c2nnc(C)n2NS(C)(=O)=O)n1	0	4	-1	6	-1	-28
[O-][N+]1=c2ccc(Nc3ccccc3)cc2=NC12CCCCC2	0	55*	-3	30*	-2	34
COc1cccc(Oc2cnc(N)nc2-c2ccc(OC)cc2O)c1	0	22	-1	26	-2	13
CCN(CC)c1ccc2c(C)c(CN3CCOCC3)c(=O)oc2c1	6	-43	23*	-16	2	-65
Cc1cc(C)nc(N(C#N)S(=O)(=O)c2ccccc2)n1	-2	9	-2	-1	0	1
COc1ccccc1N1CCN(CCCNC(=O)Nc2ccccc2C)CC1	3	82*	0	9	.	.

Compound activity: PubChem, The Scripps Research Institute Molecular Screening Center
